The source of these data is PMC7416767 (Gene, 2020).

Data set [1] concerns the target T1, rat EP4 receptor (Rattus norvegicus, UniProt P43114). The data set is described as follows: cAMP production, rat EP4 receptor expressed in HEK293T cells. Format: cell-based. The following applies: read-out: rat EP4 receptor cAMP levels EC50; mean ± SEM.
Data set [2] concerns the target T1, rat EP4 receptor. The experiment in a line: CRE-regulated SEAP reporter. The class given is cell-based.
In data set [3] the test system is rat BMCs. The experiment in a line: ALP enzyme activity in total rat bone marrow cell culture, day 9. Format: cell-based. The settings on record: for change in ALP activity over vehicle treated cultures: doses ranging from 1 pM to 10 μM, once at plating. Put shortly: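 Unfractionated BMCs from tibiae and femora of young or old female or male Sprague-Dawley rats, extruded into MEMα with 10% FCS and 50 μg/mL gentamicin, triturated and filtered. Plated at 1.8 × 10^5 cells/cm2 and dosed once at plating from 1000x ethanol stocks. Dex (10 nM final) added day 4. Day 9 lysis (Tris pH 8.4, ZnCl2, MgCl2, Triton X-100); pNPP, 405 nm; n = 8 wells; EC50 by non-linear regression.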

Data set [4] deals with rat BMCs. The data set is described as follows: Total adherent cell number in BMC cultures. Format: cell-based. The following applies: 1μM, days 5, 6, or 7, versus vehicle.
Data set [5] relates to rat BMCs. The data set is described as follows: ALP-positive colony area in BMC cultures. The class given is cell-based. The settings on record: 1μM, day 9, compared to vehicle.
Data set [6] concerns rat BMCs. The experiment in a line: Mineralization of BMC cultures. The settings on record: 1μM, day 21, compared to vehicle. The class given is cell-based. The essentials: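 Rat BMCs dosed at plating with 1μM test compound or 0.1% ethanol vehicle (n = 4 or 6 wells); in the short-exposure arm, 30 or 60 min suspension exposure. Dex added day 4; from day 7, osteogenic medium (ascorbic acid, dex, βGP) every 3 days. Day 21: fixed in 2% paraformaldehyde, stained with 5% AgNO3 plus UV, von Kossa-positive area per well quantified by imaging.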

The subject of data set [7] is rat BMCs. The experiment in a line: Bone phenotype marker gene expression in BMCs. The following applies: 1μM once at plating. Format: cell-based. The essentials:
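BMCs from young female rats dosed once at plating with 1μM test compound or 0.1% ethanol. Dex (10 nM final) added day 4. From day 7, fed every 3 days with medium containing ascorbic acid 100 μg/mL, dex 10 nM and βGP 10 mM. On set days, total RNA taken (n = 3 per time point), quantified at 260 nm, reverse transcribed, and analysed by SYBR Green qPCR.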

In data set [8] the test system is rat BMCs. The experiment in a line: Osteoclastogenesis assay, TRAP-positive cells in BMC cultures. Format: cell-based. The settings on record: for number of TRAP positive cells in the absence of exogenous M-CSF and RANKL: data not shown; for number of TRAP-positive cells: various doses, in the presence of 16 ng/mL RANKL and 16 ng/mL M-CSF, versus vehicle.
Data set [9] has as its system rat BMCs. The data set is described as follows: Adipogenesis assay, Oil Red O staining in BMC cultures. Format: cell-based. The following applies: 1μM, insulin and dexamethasone, day 12, versus vehicle.
Data set [10] is described as follows: Protein binding in rat plasma by equilibrium dialysis. The settings on record: 10 μM, equilibrium dialysis 4 hours 37°C. Format: in vitro ADME. (In general: In equilibrium dialysis only unbound substance equilibrates across the membrane.)
A short description of a further data set: Half-life in rat plasma. Format: in vitro ADME. The following applies: 1 μM, 37°C. Put shortly:
(§1)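 Test compound at 1 μM in rat blood or plasma, 37°C, sampled at 0, 30, 60, 90 and 120 min. Quenched with acetonitrile, centrifuged, analyte peak areas read by HPLC-MS/MS.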

Another data set is described as follows: Half-life in rat blood. The following applies: 1 μM, 37°C. The class given is in vitro ADME. The essentials: as §1
Data set [11] is described as follows: Half-life and intrinsic clearance in rat hepatocytes. The class given is in vitro ADME. Put shortly:
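Incubated at 37°C with 0.7 million viable rat hepatocytes/mL, sampled at 0, 30, 60, 90 and 120 min. Each sample quenched with acetonitrile and centrifuged; analyte peak areas measured by HPLC-MS/MS to derive half-life and intrinsic clearance.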

The nature of data set [12]: In vivo pharmacokinetics after intravenous dosing in rats. The following applies: intravenous 0.5 mg/kg, male Sprague-Dawley rats. The essentials: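 Single intravenous dose of 0.5 mg/kg in 3 male Sprague-Dawley rats. Blood sampled up to 24 h post-dose; plasma levels measured by LC-MS/MS. Parameters calculated from the plasma concentration–time course by non-compartmental analysis.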

Data set [13] in a line: Chemical stability of KMN-159. Format: physicochemical.
A further data set relates to cells. The experiment in a line: Overt toxicity in cells. The following applies: except at a very high dose. Format: cell-based.
The target in another data set is human EP4 (Homo sapiens, UniProt P35408). The following applies: read-out: human EP4 binding Ki; ref Barrett et al., 2019; cited from earlier work.
A further data set deals with human EP3. The following applies: read-out: human EP3 binding Ki; ref Barrett et al., 2019; cited from earlier work.
The test system of data set [14] is non-EP prostanoids receptors (DP, FP, IP and TP). The following applies: tested at 10 μM; ref Barrett et al., 2019; cited from earlier work.
In another data set the test system is cytochrome P450. The following applies: in vitro safety test; ref Barrett et al., 2019; cited from earlier work.
Another data set deals with bacterial. The settings on record: in vitro safety test; ref Barrett et al., 2019; cited from earlier work.
The conditions of data set [15]: in vitro safety test; ref Barrett et al., 2019; cited from earlier work.
For data set [16] the following is noted: in vitro safety test; ref Barrett et al., 2019; cited from earlier work. This is another data set of the same source.
For data set [17], the target named is T2, rat EP2 receptor (Rattus norvegicus, UniProt Q62928). The data set is described as follows: cAMP production, rat EP2 receptor expressed in HEK293T cells. Format: cell-based.
The target of data set [18] is T2, rat EP2 receptor. The experiment in a line: CRE-regulated SEAP reporter. The class given is cell-based.
Where [19] appears, read: read-out: rat EP4 receptor CREB activation EC50, CRE-SEAP reporter, mean ± SEM.

One may read the EC50 as the midpoint of the concentration-response curve. As a reminder, the clearance is the volume of plasma or blood freed of the substance per unit of time. A high value points to a high capacity for elimination. For orientation: Ki means the equilibrium dissociation constant of an inhibitor or competing ligand from its target.

T1 sequence (P43114 whole entry): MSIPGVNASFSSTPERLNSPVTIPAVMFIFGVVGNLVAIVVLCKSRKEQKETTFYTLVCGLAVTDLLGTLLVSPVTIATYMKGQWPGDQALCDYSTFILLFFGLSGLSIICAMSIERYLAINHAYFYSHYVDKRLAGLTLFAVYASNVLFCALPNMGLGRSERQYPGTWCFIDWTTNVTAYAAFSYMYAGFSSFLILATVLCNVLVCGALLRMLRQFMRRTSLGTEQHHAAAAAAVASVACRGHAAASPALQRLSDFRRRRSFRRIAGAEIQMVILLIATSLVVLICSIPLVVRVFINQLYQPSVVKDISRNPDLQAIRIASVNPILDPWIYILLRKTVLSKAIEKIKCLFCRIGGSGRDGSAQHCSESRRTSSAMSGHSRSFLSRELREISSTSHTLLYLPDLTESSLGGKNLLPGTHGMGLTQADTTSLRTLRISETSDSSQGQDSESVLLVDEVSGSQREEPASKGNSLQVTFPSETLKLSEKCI
T2 sequence (Q62928 whole entry): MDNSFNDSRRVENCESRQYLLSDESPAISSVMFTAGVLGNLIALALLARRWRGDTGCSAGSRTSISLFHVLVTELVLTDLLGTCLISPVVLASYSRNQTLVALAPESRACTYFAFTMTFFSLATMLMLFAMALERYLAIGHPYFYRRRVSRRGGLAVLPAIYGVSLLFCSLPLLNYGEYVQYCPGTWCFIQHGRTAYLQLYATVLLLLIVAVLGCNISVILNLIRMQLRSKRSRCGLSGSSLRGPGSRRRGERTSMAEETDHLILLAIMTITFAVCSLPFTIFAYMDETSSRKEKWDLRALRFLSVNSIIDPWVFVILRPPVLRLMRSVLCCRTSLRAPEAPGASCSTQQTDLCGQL
Sequence of human EP4 (P35408 whole entry): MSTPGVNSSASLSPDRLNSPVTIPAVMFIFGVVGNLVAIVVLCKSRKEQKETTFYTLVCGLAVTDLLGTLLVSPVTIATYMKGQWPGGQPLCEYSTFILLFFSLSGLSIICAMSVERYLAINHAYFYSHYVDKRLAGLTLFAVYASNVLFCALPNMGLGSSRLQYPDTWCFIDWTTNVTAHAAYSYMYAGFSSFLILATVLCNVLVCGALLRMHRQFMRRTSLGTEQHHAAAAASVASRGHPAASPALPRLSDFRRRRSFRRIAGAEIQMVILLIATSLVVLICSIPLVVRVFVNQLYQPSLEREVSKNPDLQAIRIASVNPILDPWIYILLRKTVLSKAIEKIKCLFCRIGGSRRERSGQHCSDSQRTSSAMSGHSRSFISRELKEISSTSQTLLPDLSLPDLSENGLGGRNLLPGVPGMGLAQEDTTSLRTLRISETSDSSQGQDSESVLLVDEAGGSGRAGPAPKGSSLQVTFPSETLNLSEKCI

With `CCCCCC(O)C=CC1CCC(=O)N1CCCCCCC(=O)O` (stereo not shown) [11-deoxy-8-aza-PGE1, reference compound], the concentration giving a half-maximal response (EC50) was 2.6 ± 0.62 nM at rat EP4 receptor [1] and 0.16 ± 0.049 nM at rat EP4 receptor [2] (setting [19]).
As to `CCCCC[C@H](O)/C=C/[C@H]1CCC(=O)[C@@H]1CCCCCCC(=O)O` [11-deoxy-PGE1, reference compound], the EC50 amounted to 1.3 ± 0.24 nM on rat EP4 receptor [1] and 0.06 ± 0.012 nM at rat EP4 receptor [2] (setting [19]).
For the compound `CCCCC[C@H](O)/C=C/[C@H]1CCC(=O)[C@@H]1C/C=C\CCCC(=O)O` [11-deoxy-PGE2, reference compound], at rat EP4 receptor [1], the EC50 was found to be 1.1 ± 0.16 nM.
Regarding `CCC#CC[C@H](C)[C@H](O)/C=C/[C@H]1CCC(=O)N1CCCCCCC(=O)O` [KMN-80], the EC50 was determined as 2.6 ± 0.31 nM on rat EP4 receptor [1] and 0.17 ± 0.014 nM at rat EP4 receptor [2] (setting [19]). In the data set with rat BMCs [3] (young female rat BMCs), the “potency in the BMC ALP assay compared with parent compound 11-deoxy-8-aza-PGE1” value is reported as “unchanged from the parent compound”.
In the case of `CCC#CC[C@H](C)[C@H](O)/C=C/[C@H]1CC(F)(F)C(=O)N1CCCCCCC(=O)O` [KMN-159], at rat EP4 receptor [1], the EC50 was determined as 0.5 ± 0.08 nM. Also, the EC50 at rat EP4 receptor [2] (setting [19]) amounted to 0.03 ± 0.003 nM. For the same compound, the “increase in ALP activity compared to vehicle treated cells” value in the data set on rat BMCs [3] (1μM, 10 minutes exposure then compound removed, ALP day 9) is given as “approximately 3 fold”. Moreover, in the data set with rat BMCs [3] (1μM, 10 minutes exposure, ALP measured 9 days later), the “induction of ALP as percent of the maximum reached between 30 and 60 minutes of exposure” value is “approximately 75%”. Moreover, the “increase in potency in the BMCs compared to 11-deoxy-8-aza-PGE1” value with rat BMCs [3] (young female rat BMCs, ALP EC50) is given as “approximately 40 fold”. For the same compound, the total cell number result in the data set with rat BMCs [4] is “no significant differences”. Also, the ALP positive area entry in the data set on rat BMCs [5] is given as “increase the ALP positive area”. Also, the “mineralized area detected by von Kossa staining” value with rat BMCs [6] was “increase in mineralized area”. In the data set on rat BMCs [7] (all timepoints tested, versus vehicle), the RANKL expression entry is “significantly increased expression”. For the same compound, the “Runx2 mRNA increase in expression” value in the data set with rat BMCs [7] (day 5) is ~ 2 x. The Runx2 expression result with rat BMCs [7] (days 19 and 25, versus vehicle) was “significantly increased”. The osteocalcin gene expression result in the data set on rat BMCs [7] (later days, versus vehicle) was “increased with both, time in culture and KMN-159 treatment”. In the data set on rat BMCs [7] (versus vehicle), the “ALP mRNA expression” value was “increased”, the OPG expression entry was “either unchanged or decreased” and the “collagen type IαI expression” value is on record as “further increased”. For the same compound, in the data set on rat BMCs [8], the “number of TRAP positive cells in the absence of exogenous M-CSF and RANKL” value is reported as “none was observed”; the “number of TRAP-positive cells” value is “significantly increased numbers of TRAP-positive cells”. Besides, in the data set with rat BMCs [9], the “Oil Red O staining (adipocyte formation)” value is listed as “no significant change”. For the same compound, in [10], the protein binding is 53.8 ± 3.5%. Also, the “half life - plasma” value in the data set “Half-life in rat plasma” is over 120 min. Also, the “half life - blood” value in the data set “Half-life in rat blood” is reported as over 120 min. For the same compound, in data set [11], the “intrinsic clearance - hepatocytes” value is on record as under 8.2 μL/min/10^6 cells. Also, the “half life - hepatocytes” value in [11] (0.7 million viable cells/mL, 37°C) was over 120 min. Further, in data set [12], the “area under the curve (extrapolated to infinity)” value is 21.8 ± 5.55 ng·h/mL, the “in vivo clearance rate” value is 23.9 ± 5.95 mL/h/kg, the “mean residence time last” value turned out to be 8.3 ± 1.0 min and the “steady state volume of distribution” value is 3.41 ± 1.15 L/kg. For the same compound, the clearance in data set [12] (Table 3) came to 23.9 ± 5.95 L/h/kg. The recovery result in data set [13] (in aqueous solution and upon sterilization by autoclaving or gamma irradiation, data not shown) was “higher than 90%”. In addition, the “degradation of crystalline solid” value in [13] (storage at room temperature for over two years) is given as “no measurable degradation”. Besides, the “overt toxicity in cells” value with cells is reported as “no overt toxicity”. The Ki at human EP4 is 0.38 nM. The Ki on human EP3 was 258 nM. In data set [14], the “binding to the non-EP prostanoids receptors” value is reported as “no detectable binding”. Further, the “cytochrome P450 inhibition” value in the data set on cytochrome P450 was “negative”. In addition, in the data set on bacterial, the bacterial cytotoxicity result is listed as “negative”. Moreover, the Ames fluctuation entry in [15] was “negative”. Besides, the micronucleus formation entry in [16] is listed as “negative”.
Take `CCCCC[C@H](O)/C=C/[C@H]1CC(F)(F)C(=O)N1CCCCCCC(=O)O` [KMN-165]: the EC50 came out at 0.3 ± 0.025 nM at rat EP4 receptor [1] and 0.03 ± 0.007 nM on rat EP4 receptor [2] (setting [19]).
Regarding `CCCCC[C@H](O)/C=C/[C@H]1[C@H](O)CC(=O)[C@@H]1CCCCCCC(=O)O` [PGE1, prostaglandin E1], the EC50 at rat EP2 receptor [17] came out at 79.5 ± 9.1 nM; on rat EP2 receptor [18] it was 4.5 ± 0.46 nM.
On rat EP4 receptor [2], `CCCCC[C@H](O)/C=C/[C@H]1[C@H](O)CC(=O)[C@@H]1C/C=C\CCCC(=O)O` [PGE2, prostaglandin E2, reference compound] registered an EC50 of 0.03 ± 0.002 nM. Besides, the total cell number entry in the data set with rat BMCs [4] is listed as “no significant differences”. In addition, in the data set with rat BMCs [5], the ALP positive area result is listed as “increase the ALP positive area”. Further, in the data set on rat BMCs [8], the “number of TRAP positive cells in the absence of exogenous M-CSF and RANKL” value is “none was observed”; the “number of TRAP-positive cells” value is reported as “significantly increased numbers of TRAP-positive cells”. Also, the “Oil Red O staining (adipocyte formation)” value in the data set with rat BMCs [9] is on record as “no significant change”.
With `CCCC1([C@H](O)C/C=C/[C@H]2[C@H](O)CC(=O)[C@@H]2CCCCCCC(=O)OC)CCC1` [butaprost, reference compound], the “change in ALP activity over vehicle treated cultures” value with rat BMCs [3] is “no change in ALP activity”.
In the case of `CS(=O)(=O)NC(=O)CCC/C=C\C[C@H]1C(=O)C[C@@H](O)[C@@H]1/C=C/[C@@H](O)COc1ccccc1` [sulprostone, reference compound], in the data set on rat BMCs [3], the “change in ALP activity over vehicle treated cultures” value is given as “no change in ALP activity”.
